Here are results for five compounds from ChEMBL document CHEMBL4304834, “3-Amino-chromanes and Tetrahydroquinolines as Selective 5-HT2B, 5-HT7, or σ1 Receptor Ligands” (ACS Med Chem Lett, 2019).

What all share (type): cell-based
The target in assay [1] is T1, Alpha-1B adrenergic receptor (Homo sapiens, UniProt P35368).
T1 sequence (P35368 whole entry): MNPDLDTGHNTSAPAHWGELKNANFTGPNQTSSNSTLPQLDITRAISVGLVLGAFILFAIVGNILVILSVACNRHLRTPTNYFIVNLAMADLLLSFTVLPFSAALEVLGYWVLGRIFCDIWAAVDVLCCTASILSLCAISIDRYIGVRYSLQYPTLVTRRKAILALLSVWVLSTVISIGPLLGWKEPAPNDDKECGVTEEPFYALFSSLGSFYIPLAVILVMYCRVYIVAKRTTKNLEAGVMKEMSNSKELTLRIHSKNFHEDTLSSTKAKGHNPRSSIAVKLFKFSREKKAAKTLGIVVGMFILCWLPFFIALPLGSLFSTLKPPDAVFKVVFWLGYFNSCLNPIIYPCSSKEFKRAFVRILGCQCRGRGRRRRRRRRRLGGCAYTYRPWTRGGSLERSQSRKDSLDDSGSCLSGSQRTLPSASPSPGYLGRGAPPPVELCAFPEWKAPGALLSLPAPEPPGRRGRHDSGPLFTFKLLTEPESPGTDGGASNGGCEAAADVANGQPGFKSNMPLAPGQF
The assay can be described thus: Displacement of [3H]-Prazosin from human recombinant adrenergic Alpha1B receptor expressed in HEKT cells after 90 mins by microbeta scintillation counting method. The essentials: (§1)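 Radioligand binding was run by the NIMH Psychoactive Drug Screening Program. Compounds were first screened at 10 μM. Those giving ≥50% binding were taken to full competition curves. Ki is reported as pKi from a sigmoidal curve fit of triplicate measurements in a single experiment; the error is the curve-fit error.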
(Loss of bound radioactivity is the signal in a displacement assay; it reports binding, not function.)

Another assay has as its target Histamine H2 receptor (Homo sapiens, UniProt P25021). Briefly: Displacement of [125I]-Iodoaminopotentidine from human recombinant histamine H2 receptor expressed in stable HEK cells at 10 uM after 90 mins by microbeta scintillation counting method relative to control. In short, it runs like this: (§2)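 Radioligand binding run by the NIMH Psychoactive Drug Screening Program. […] Otherwise Ki comes from sigmoidal curve fits of triplicate measurements in a single experiment, or is averaged over repeated experiments each run in triplicate.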

Assay [2] deals with 5-hydroxytryptamine receptor 1E (Homo sapiens, UniProt P28566). Briefly: Displacement of [3H]-HT from human recombinant 5-HT1E receptor expressed in stable HEK cells after 90 mins by microbeta scintillation counting method. The essentials: as §2
5-hydroxytryptamine receptor 1E, sequence (P28566 whole entry): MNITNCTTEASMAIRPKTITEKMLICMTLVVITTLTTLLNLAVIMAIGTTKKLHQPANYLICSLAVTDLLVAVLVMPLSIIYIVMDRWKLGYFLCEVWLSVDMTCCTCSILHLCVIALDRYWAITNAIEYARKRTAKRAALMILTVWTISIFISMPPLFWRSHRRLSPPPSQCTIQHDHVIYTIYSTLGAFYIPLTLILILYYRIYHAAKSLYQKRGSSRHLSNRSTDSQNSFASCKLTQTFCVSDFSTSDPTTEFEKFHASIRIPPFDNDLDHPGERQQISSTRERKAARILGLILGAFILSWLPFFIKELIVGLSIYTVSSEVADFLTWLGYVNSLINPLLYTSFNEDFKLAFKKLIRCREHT
The target of assay [3] is Muscarinic acetylcholine receptor M3 (Homo sapiens, UniProt P20309). The assay can be described thus: Displacement of [3H]-QNB/[3H]-NMS from human recombinant Muscarinic acetylcholine M3 receptor expressed in stable CHO cells after 90 mins by microbeta scintillation counting method. In short, it runs like this:
as §1

Assay [4] has as its target Sodium-dependent dopamine transporter (Homo sapiens, UniProt Q01959). Briefly: Displacement of [3H]-Win35428 from human recombinant DAT receptor expressed in stable HEK cells after 90 mins by microbeta scintillation counting method. In short, it runs like this:
as §1

A further assay addresses Histamine H3 receptor (Homo sapiens, UniProt Q9Y5N1). The assay can be described thus: Displacement of [3H]-alpha-methylhistamine from human recombinant histamine H3 receptor expressed in Flp-In HEK cells after 90 mins by microbeta scintillation counting method. In short, it runs like this:
as §1

For assay [5], the target named is 5-hydroxytryptamine receptor 1D (Homo sapiens, UniProt P28221). Briefly: Displacement of [3H]5-CT from human recombinant 5-HT1D receptor transiently expressed in HEKT cells at 10 uM after 90 mins by microbeta scintillation counting method relative to control.
5-hydroxytryptamine receptor 1D, sequence (P28221 whole entry): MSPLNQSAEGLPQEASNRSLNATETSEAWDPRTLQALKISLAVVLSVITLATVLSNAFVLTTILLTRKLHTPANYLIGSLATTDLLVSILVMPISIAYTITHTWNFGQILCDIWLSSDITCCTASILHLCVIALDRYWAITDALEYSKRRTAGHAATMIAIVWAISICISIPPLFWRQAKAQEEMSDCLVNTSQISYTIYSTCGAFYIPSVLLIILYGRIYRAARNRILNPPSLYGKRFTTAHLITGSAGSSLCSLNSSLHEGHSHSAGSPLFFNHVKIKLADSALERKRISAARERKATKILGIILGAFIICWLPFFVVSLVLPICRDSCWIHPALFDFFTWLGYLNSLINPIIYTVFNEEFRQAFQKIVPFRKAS
Assay [6] addresses T2, Alpha-2C adrenergic receptor (Homo sapiens, UniProt P18825).
T2 sequence (P18825 whole entry): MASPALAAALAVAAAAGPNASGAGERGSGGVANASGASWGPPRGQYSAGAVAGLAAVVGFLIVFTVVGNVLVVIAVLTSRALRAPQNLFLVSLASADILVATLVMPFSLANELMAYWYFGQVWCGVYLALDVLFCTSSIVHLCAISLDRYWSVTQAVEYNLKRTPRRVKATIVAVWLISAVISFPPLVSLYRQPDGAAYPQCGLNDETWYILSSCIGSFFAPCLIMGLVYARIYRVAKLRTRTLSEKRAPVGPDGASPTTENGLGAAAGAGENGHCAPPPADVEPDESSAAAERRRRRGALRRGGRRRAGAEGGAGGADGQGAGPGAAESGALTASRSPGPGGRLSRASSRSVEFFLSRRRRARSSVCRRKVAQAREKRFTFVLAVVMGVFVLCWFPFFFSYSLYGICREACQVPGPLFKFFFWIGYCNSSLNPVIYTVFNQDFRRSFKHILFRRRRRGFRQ
The assay can be described thus: Displacement of [3H]-Rauwolscine from human recombinant adrenergic Alpha2C receptor expressed in stable MDCK cells after 90 mins by microbeta scintillation counting method. In short, it runs like this:
as §1

Assay [7] addresses T3, Muscarinic acetylcholine receptor M4 (Homo sapiens, UniProt P08173).
T3 sequence (P08173 whole entry): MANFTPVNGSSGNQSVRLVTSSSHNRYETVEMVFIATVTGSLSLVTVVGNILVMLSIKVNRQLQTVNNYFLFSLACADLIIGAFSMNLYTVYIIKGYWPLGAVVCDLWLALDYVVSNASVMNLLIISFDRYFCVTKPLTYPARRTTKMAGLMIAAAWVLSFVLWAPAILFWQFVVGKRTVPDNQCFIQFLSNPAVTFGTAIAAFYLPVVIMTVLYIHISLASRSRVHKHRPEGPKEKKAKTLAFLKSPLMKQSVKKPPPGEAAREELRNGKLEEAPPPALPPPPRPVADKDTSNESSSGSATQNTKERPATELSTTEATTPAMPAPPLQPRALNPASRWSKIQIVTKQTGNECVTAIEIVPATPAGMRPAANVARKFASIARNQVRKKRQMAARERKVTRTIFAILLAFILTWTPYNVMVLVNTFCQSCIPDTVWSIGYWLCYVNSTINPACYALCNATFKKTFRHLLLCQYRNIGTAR
Briefly: Displacement of [3H]-QNB/[3H]-NMS from human recombinant Muscarinic acetylcholine M4 receptor expressed in stable CHO cells after 90 mins by microbeta scintillation counting method. In short, it runs like this:
as §1

For assay [8], the target named is T4, Muscarinic acetylcholine receptor M1 (Homo sapiens, UniProt P11229).
T4 sequence (P11229 whole entry): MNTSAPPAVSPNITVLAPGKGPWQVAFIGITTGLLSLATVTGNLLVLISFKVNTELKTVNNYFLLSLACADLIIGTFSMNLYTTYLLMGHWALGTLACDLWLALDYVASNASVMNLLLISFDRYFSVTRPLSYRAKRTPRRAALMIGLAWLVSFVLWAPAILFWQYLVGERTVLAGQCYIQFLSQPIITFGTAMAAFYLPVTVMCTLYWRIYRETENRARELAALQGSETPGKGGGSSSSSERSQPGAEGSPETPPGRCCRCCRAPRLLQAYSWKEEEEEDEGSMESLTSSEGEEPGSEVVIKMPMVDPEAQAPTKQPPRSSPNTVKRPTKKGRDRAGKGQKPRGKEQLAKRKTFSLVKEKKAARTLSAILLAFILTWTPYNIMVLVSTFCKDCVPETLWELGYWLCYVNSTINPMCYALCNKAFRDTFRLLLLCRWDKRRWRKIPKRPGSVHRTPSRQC
The assay can be described thus: Displacement of [3H]-QNB/[3H]-NMS from human recombinant Muscarinic acetylcholine M1 receptor expressed in stable CHO cells after 90 mins by microbeta scintillation counting method. The essentials: as §1

Histamine H2 receptor, sequence (P25021 whole entry): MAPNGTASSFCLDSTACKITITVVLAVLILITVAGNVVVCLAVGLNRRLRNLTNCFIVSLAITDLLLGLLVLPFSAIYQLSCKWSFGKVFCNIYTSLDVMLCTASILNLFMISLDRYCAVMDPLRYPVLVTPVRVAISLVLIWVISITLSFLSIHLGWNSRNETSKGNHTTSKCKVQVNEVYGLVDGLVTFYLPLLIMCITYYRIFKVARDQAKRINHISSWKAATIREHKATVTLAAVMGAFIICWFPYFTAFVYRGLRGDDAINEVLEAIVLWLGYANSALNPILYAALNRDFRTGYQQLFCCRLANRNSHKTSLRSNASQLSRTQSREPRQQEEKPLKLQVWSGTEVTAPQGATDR
Histamine H3 receptor, sequence (Q9Y5N1 whole entry): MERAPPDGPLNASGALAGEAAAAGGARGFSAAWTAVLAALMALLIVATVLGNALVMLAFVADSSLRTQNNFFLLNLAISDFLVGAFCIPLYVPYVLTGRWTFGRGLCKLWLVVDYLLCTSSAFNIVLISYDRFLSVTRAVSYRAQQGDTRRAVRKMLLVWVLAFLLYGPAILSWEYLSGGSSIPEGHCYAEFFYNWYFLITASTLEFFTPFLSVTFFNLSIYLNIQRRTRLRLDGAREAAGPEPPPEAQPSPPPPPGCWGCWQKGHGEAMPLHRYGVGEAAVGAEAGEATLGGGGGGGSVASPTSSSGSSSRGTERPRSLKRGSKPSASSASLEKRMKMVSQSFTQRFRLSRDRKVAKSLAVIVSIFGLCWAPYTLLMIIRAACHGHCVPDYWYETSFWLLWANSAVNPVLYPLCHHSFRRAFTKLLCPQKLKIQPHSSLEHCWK
Muscarinic acetylcholine receptor M3, sequence (P20309 whole entry): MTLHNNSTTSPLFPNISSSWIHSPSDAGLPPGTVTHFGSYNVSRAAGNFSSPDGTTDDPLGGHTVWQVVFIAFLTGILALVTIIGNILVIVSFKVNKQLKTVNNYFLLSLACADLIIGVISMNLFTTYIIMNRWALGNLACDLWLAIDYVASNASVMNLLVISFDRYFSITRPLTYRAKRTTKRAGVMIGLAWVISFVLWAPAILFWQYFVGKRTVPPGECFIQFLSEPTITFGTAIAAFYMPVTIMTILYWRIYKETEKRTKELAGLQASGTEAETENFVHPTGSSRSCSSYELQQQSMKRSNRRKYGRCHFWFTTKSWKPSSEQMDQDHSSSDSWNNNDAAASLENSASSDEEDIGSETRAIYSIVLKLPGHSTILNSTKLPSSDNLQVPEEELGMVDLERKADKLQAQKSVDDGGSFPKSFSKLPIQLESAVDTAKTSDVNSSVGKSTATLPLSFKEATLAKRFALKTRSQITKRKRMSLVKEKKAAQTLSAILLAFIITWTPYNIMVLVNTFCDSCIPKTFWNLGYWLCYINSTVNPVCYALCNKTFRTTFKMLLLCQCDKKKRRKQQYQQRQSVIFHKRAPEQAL
Sodium-dependent dopamine transporter, sequence (Q01959 whole entry): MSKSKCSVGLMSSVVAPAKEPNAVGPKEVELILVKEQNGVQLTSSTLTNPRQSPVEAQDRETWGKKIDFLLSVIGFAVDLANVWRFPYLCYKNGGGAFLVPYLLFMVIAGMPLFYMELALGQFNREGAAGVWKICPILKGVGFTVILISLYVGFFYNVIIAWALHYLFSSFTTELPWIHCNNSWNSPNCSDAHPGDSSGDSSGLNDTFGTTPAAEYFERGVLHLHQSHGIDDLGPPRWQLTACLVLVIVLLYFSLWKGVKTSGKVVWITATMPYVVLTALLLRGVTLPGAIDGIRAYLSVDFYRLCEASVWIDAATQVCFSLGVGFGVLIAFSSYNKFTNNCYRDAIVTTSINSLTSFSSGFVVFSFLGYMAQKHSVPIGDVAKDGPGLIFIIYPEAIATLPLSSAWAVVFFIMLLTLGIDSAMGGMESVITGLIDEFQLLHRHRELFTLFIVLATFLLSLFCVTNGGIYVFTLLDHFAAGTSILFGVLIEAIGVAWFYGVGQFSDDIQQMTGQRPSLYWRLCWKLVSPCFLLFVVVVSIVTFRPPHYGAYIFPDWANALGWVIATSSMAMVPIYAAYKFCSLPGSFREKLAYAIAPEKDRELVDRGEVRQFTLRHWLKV

By Ki is commonly meant the equilibrium dissociation constant of an inhibitor or competing ligand from its target. Usually inhibition stands for the share of the control response that was lost under treatment. Turning to `CC[C@H]1c2cc(OC)ccc2CC[C@@]1(C)N` (racemic), the Ki in assay [1] is greater than 10 µM; in assay [2] it was greater than 10 µM; in assay [3], greater than 10 µM; in assay [4] it was 5.01 µM; at Histamine H3 receptor, greater than 10 µM; in [6] it was greater than 10 µM. In addition, the Ki in [7] and in [8] was greater than 10 µM throughout. Besides, the inhibition (at Histamine H2 receptor; in assay [5]) was less than 50% each time.

As to `C[C@@]12CN(c3ccccc3)c3ccccc3[C@@H]1CCN2` (racemic), the Ki was greater than 10 µM in assay [1]; greater than 10 µM in [2]; greater than 10 µM in [3]; greater than 10 µM in assay [4]; 1 µM in [6]; greater than 10 µM in [7]. In addition, in assay [8], the Ki was greater than 10 µM.

Take `CC[C@H]1c2cc(C)ccc2OC[C@@]1(C)N` (racemic): the inhibition constant Ki (in [1]; in assay [2]; in assay [3]; in assay [4]; at Histamine H3 receptor; in [6]) was greater than 10 µM throughout. The inhibition constant Ki in assay [7] and in [8] was greater than 10 µM each time. The inhibition (on Histamine H2 receptor; in assay [5]) was less than 50% throughout.

On to `CC[C@H]1c2ccccc2N(c2ccccc2)C[C@@]1(C)N` (racemic), for which the Ki is greater than 10 µM in assay [1]; greater than 10 µM in assay [2]; greater than 10 µM in [3]; 3.16 µM in assay [4]; 3.98 µM at Histamine H3 receptor; greater than 10 µM in [6]. In addition, the Ki in assay [7] and in assay [8] was greater than 10 µM throughout.

Turning to `COc1cc(OC)c2c(c1)OC[C@@]1(C)NCC[C@@H]21` (racemic), the Ki in [1], in [2], in [3], in assay [4], in [6] and in assay [7] was greater than 10 µM in each case. Further, in assay [8], the inhibition constant (Ki) was greater than 10 µM. Also, the inhibition (at Histamine H2 receptor; in assay [5]) was less than 50% throughout.
